Test results taken from ChEMBL document CHEMBL5325455, “Daphnanes diterpenes from the latex of Hura crepitans L. and their PKCζ-dependent anti-proliferative activity on colorectal cancer cells” (Bioorg Med Chem, 2023).
Calls of active or inactive are those of the source. The calls are words filed in the database; no cut-off is given here.

How the values were obtained:
[1] = tested on: Zika virus; assay: Antiviral activity against ZIKV expressing GFP reporter gene measured 24 hrs post infection; assay type: functional, organism-based
How it was run: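 Cells in 96-well plates were exposed to serial concentrations starting at 50 µg/mL and infected with GFP-reporter Zika virus at MOI 1. At 24 h post-infection, cells were fixed in 3.7% PFA and GFP-positive cells were counted by flow cytometry.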

[2] = tested on: SARS-CoV-2; assay: Antiviral activity against SARS-CoV-2 assessed as reduction in progeny production measured 24 hrs post infection by PFU assay; assay type: functional, organism-based; details: Severe acute respiratory syndrome coronavirus 2, 24 h
[3] = tested on: Caco-2; assay: Cytotoxicity against human Caco-2 cells assessed as cell death; assay type: functional, cell-based
[4] = tested on: Caco-2; assay: Cytostatic activity against human Caco-2 cells assessed as inhibition of cell growth at 1 ug/ml incubated for 48 hrs by MTS assay; assay type: functional, cell-based; details: dose 1.0 µg/ml
How it was run: (§1)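 Caco-2 cells were seeded at 40 000/well 48 h before dosing. Compound was diluted from a 10 mg/mL DMSO stock into medium (0.125, 0.5 or 1 µg/mL final; DMSO ≤0.01%) and added in triplicate for 48 h. Viability was read by MTS absorbance at 490 nm and expressed relative to the DMSO control.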

[5] = tested on: Caco-2; assay: Cytostatic activity against human Caco-2 cells assessed as inhibition of cell growth at 1 ug/ml incubated for 48 hrs by MTS assay relative to control; assay type: functional; how it was run: as §1
[6] = tested on: Colorectal epithelial cell; assay: Cytostatic activity against human Colorectal epithelial cells isolated from left colon of patient with recurrent diverticulitis cultured as organoids at 1 ug/ml incubated for 48 hrs by CellTiter-Glo luminescence assay; assay type: functional, cell-based; details: dose 1.0 µg/ml
How it was run: (§2)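 Primary colonic epithelial cells (3 control and 2 CRC patients) were expanded as organoids or spheroids in Matrigel with EGF/noggin/Wnt3a/R-spondin medium. Single cells were seeded at 2500/well and allowed 48 h to form colonoids, then exposed for 48 h at 0.01, 0.1 or 1 µg/mL, with 5FdU at 1 µg/mL as positive control. Viability was read by CellTiter-Glo luminescence versus DMSO or medium control.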

[7] = tested on: Colorectal epithelial cell; assay: Cytostatic activity against human Colorectal epithelial cells isolated from patient with well-differentiated colonic adenocarcinoma cultured as organoids at 1 ug/ml incubated for 48 hrs by CellTiter-Glo luminescence assay; assay type: functional, cell-based; details: dose 1.0 µg/ml; how it was run: as §2
[8] = tested on: Colorectal epithelial cell; assay: Cytostatic activity against human Colorectal epithelial cells isolated from patient with fistulized sigmoiditis cultured as organoids at 1 ug/ml incubated for 48 hrs by CellTiter-Glo luminescence assay; assay type: functional, cell-based; details: dose 1.0 µg/ml; how it was run: as §2
[9] = tested on: Colorectal epithelial cell; assay: Cytostatic activity against human Colorectal epithelial cells isolated from left colon of patient with sigmoido-vaginal fistula for diverticulitis cultured as organoids at 1 ug/ml incubated for 48 hrs by CellTiter-Glo luminescence assay; assay type: functional, cell-based; details: dose 1.0 µg/ml; how it was run: as §2
[10] = tested on: Colorectal epithelial cell; assay: Cytostatic activity against human Colorectal epithelial cells isolated from patient with well-differentiated colonic adenocarcinoma and undergone nine courses of chemotherapy cultured as organoids at 1 ug/ml incubated for 48 hrs by CellTiter-Glo luminescence assay; assay type: functional, cell-based; details: dose 1.0 µg/ml; how it was run: as §2
[11] = tested on: Caco-2; assay: Upregulation of PKCdelta protein expression in human Caco-2 cells at 1 ug/ml incubated for 48 hrs by Western blot analysis; assay type: functional, cell-based; details: dose 1.0 µg/ml
How it was run: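 Caco-2 cells, 0.25 × 10^6 per well, seeded 48 h before treatment; DMSO vehicle control. Optional 15 min pretreatment with 0.2 µM Gö6976. Cells lysed on ice after 48 h in pH 7.4 Tris/NaCl/Triton/EDTA buffer with protease and phosphatase inhibitors. 30 µg protein run on 4–15% SDS-PAGE, blotted to nitrocellulose, ECL detection. pSer664 and total PKCδ probed, ratio quantified, actin as loading control; one experiment.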

C=C(C)[C@]1(O)C[C@@H](C)[C@]2(O)[C@H]([C@H]1O)[C@@H]1O[C@]1(COC(=O)CCCCCCCCCC(C)/C=C/CCCCC)[C@@H](O)[C@]1(O)C(=O)C(C)=C[C@H]12 (stereo not given in full)
IC50 [1]: > 50 µM | IC50 [2]: 34.2 µM | Activity [3]: inactive | Activity [4]: inactive

C=C(C)[C@]12C[C@@H](C)[C@@]34O[C@](/C=C/C=C/C(=O)CCCCCCCC)(O[C@@H]1[C@@H]3[C@@H]1O[C@]1(CO)[C@@H](O)[C@]1(O)C(=O)C(C)=C[C@H]14)O2
IC50 [1]: > 50 µM | IC50 [2]: 50.2 µM | Activity [3]: inactive | inhibition at 1 µg/mL [5]: ~25%

C=C(C)[C@]12C[C@@H](C)[C@@]34O[C@](/C=C/C=C/[C@H](O)CCCCCCCC)(O[C@@H]1[C@@H]3[C@@H]1O[C@]1(CO)[C@@H](O)[C@]1(O)C(=O)C(C)=C[C@H]14)O2
Activity [3]: inactive | inhibition at 1 µg/mL [5]: ~25%

C=C(C)[C@]12C[C@@H](C)[C@@]34O[C@](/C=C/[C@H](O)[C@@H](O)CCCCCCCCC)(O[C@@H]1[C@@H]3[C@@H]1O[C@]1(CO)[C@@H](O)[C@]1(O)C(=O)C(C)=C[C@H]14)O2
Activity [3]: inactive | Activity [4]: Active

O=c1[nH]c(=O)n([C@H]2C[C@H](O)[C@@H](CO)O2)cc1F
Activity [6]: inactive | Activity [7]: inactive | Activity [8]: inactive | Activity [9]: inactive | Activity [10]: inactive

Cn1c2ccccc2c2c3c(c4c5ccccc5n(CCC#N)c4c21)CNC3=O
Activity [11]: Active

C=C(C)[C@]12C[C@@H](C)[C@@]34O[C@](/C=C/C=C\C(=O)CCCCCCCC)(O[C@@H]1[C@@H]3[C@@H]1O[C@]1(CO)[C@@H](O)[C@]1(O)C(=O)C(C)=C[C@H]14)O2
Activity [3]: inactive | inhibition at 1 µg/mL [5]: ~25%
